Measured values as given in ChEMBL document CHEMBL4138185, “Investigation of the Physical and Bioactive Properties of Bromo- and Iodo-Containing Sponge-Derived Compounds Possessing an Oxyphenylethanamine Core” (J Nat Prod, 2017).

How the values were obtained:
Type in all cases: organism-based
Settings in all cases: in vivo
[1] = tested on: Yersinia pseudotuberculosis; test: Growth inhibition of Yersinia pseudotuberculosis harboring pYV deletion mutant at 60 uM measured at 30 mins interval for 8 hrs
Method in brief: (§1)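 Y. pseudotuberculosis strain lacking the T3SS-encoding virulence plasmid pYV (pYV−), grown in low-calcium media at 37 °C with test agent at 60 μM, kanamycin at 50 μg/mL, or DMSO. Growth followed by absorbance at 600 nm over 8 h.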

[2] = tested on: Yersinia pseudotuberculosis; test: Toxicity against Yersinia pseudotuberculosis harboring pYV deletion mutant at 60 uM measured after 8 hrs by MTT assay
Method in brief: (§2)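 pYV− Y. pseudotuberculosis cultured in low-calcium media at 37 °C with test agent at 60 μM, kanamycin at 50 μg/mL, or DMSO. MTT added after 8 h of incubation; formazan absorbance at 570 nm taken as bacterial metabolic activity.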

[3] = tested on: Yersinia pseudotuberculosis; test: Toxicity against Yersinia pseudotuberculosis harboring pYV deletion mutant at 50 ug/ml measured after 8 hrs by MTT assay; method in brief: as §2
[4] = tested on: Yersinia pseudotuberculosis; test: Growth inhibition of Yersinia pseudotuberculosis harboring pYV deletion mutant at 50 ug/ml measured at 30 mins interval for 8 hrs; method in brief: as §1

CCC(=O)N(C)CCc1cc(Br)c(OCCCNC(=O)Cc2ccc(O)cc2)c(Br)c1
growth inhibition (GI) [1]: Non-Toxic
Activity [2]: Non-Toxic

CCC(=O)N(C)CCc1ccc(OCCCNC(=O)Cc2ccc(O)cc2)c(Br)c1
growth inhibition (GI) [1]: Non-Toxic
Activity [2]: Non-Toxic

COc1c(Br)cc(CC(O)C(=O)NCCc2ccc(O)c(Br)c2)cc1Br (stereo unspecified)
growth inhibition (GI) [1]: Non-Toxic
Activity [2]: Non-Toxic

CCC(=O)N(C)CCc1ccc(OCCCN(C)C(=O)Cc2ccc(O)cc2)c(Br)c1
growth inhibition (GI) [1]: Non-Toxic
Activity [2]: Non-Toxic

COc1c(Br)cc(CC(O)C(=O)NCCc2ccc(O)c(I)c2)cc1Br (stereo unspecified)
growth inhibition (GI) [1]: Non-Toxic
Activity [2]: Non-Toxic

CCC(=O)N(C)CCc1cc(Br)c(OCCCNC(=O)Cc2ccc(O)cc2)c(I)c1
growth inhibition (GI) [1]: Non-Toxic
Activity [2]: Non-Toxic

CCC(=O)N(C)CCc1ccc(OCCCNC(=O)Cc2ccc(O)cc2)c(I)c1
growth inhibition (GI) [1]: Non-Toxic
Activity [2]: Non-Toxic

NC[C@H]1O[C@H](O[C@H]2[C@H](O)[C@@H](O[C@H]3O[C@H](CO)[C@@H](O)[C@H](N)[C@H]3O)[C@H](N)C[C@@H]2N)[C@H](O)[C@@H](O)[C@@H]1O [KANAMYCIN]
Activity [3]: Non-Toxic
growth inhibition (GI) [4]: Non-Toxic
